Data published in ChEMBL document CHEMBL2390929, “New nitric oxide donating 1,2,4-triazole/oxime hybrids: synthesis, investigation of anti-inflammatory, ulceroginic liability and antiproliferative activities” (Bioorg Med Chem, 2013).

Columns and labels:
[1] = Induction of nitric oxide release in phosphate buffer at pH 7.4 at 0.1 mM after 6 hrs by Griess method in presence of 0.5 mM of N-acetylcysteine; type: physicochemical; conditions: pH 7.4, 6 h, 100 µM
In short: (§1)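 Compound in DMF diluted to final 10^-4 M in 1:1 50 mM phosphate buffer pH 7.4/MeOH with 5×10^-4 M N-acetylcysteine, 37 °C. Aliquot mixed with Griess reagent, 10 min at room temperature, A546 read. Nitrite quantified against sodium nitrite standards (10–80 nmol/mL); NO expressed as mol/mol. n = 4 reaction mixtures per compound.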

[2] = test system: Rattus norvegicus; test: Antiinflammatory activity in albino rat assessed as inhibition of carrageenan-induced paw edema at 0.28 mmol/kg, po after 3 hrs relative to control; type: functional
In short: (§2)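 Adult male albino rats (120–140 g), four per group, fasted 24 h with water allowed. Test agent suspended in 0.5% w/v aqueous CMC and given orally at 0.28 mmol/kg; controls received CMC alone. After 30 min, 0.1 mL fresh 1% carrageenan in saline was injected subplantar into the right hind paw and saline into the left. Paw thickness was measured by Vernier caliper; % inhibition = [(VR−VL)control − (VR−VL)treated]/(VR−VL)control ×100. Mean ± SEM, one-way ANOVA.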

[3] = test system: Rattus norvegicus; test: Gastrointestinal toxicity in albino rat assessed as ulcer index at 0.28 mmol/kg, po (reference value: 0.60 +/- 0.05); type: organism-based; conditions: in vivo
[4] = Induction of nitric oxide release in phosphate buffer at pH 7.4 at 0.1 mM after 5 hrs by Griess method in presence of 0.5 mM of N-acetylcysteine; type: physicochemical; conditions: pH 7.4, 5 h, 100 µM; in short: as §1
[5] = test system: Rattus norvegicus; test: Antiinflammatory activity in albino rat assessed as inhibition of carrageenan-induced paw edema at 0.28 mmol/kg, po after 4 hrs relative to control; type: functional; in short: as §2
[6] = test system: Rattus norvegicus; test: Antiinflammatory activity in albino rat assessed as inhibition of carrageenan-induced paw edema at 0.28 mmol/kg, po after 5 hrs relative to control; type: functional; in short: as §2
[7] = Induction of nitric oxide release in phosphate buffer at pH 7.4 at 0.1 mM after 1 hr by Griess method in presence of 0.5 mM of N-acetylcysteine; type: physicochemical; conditions: pH 7.4, 1 h, 100 µM; in short: as §1
[8] = test system: Rattus norvegicus; test: Antiinflammatory activity in albino rat assessed as inhibition of carrageenan-induced paw edema at 0.28 mmol/kg, po after 2 hrs relative to control; type: functional; in short: as §2
[9] = Induction of nitric oxide release in phosphate buffer at pH 7.4 at 0.1 mM after 4 hrs by Griess method in presence of 0.5 mM of N-acetylcysteine; type: physicochemical; conditions: pH 7.4, 4 h, 100 µM; in short: as §1
[10] = test system: Rattus norvegicus; test: Antiinflammatory activity in albino rat assessed as inhibition of carrageenan-induced paw edema at 0.28 mmol/kg, po after 1 hr relative to control; type: functional; in short: as §2
[11] = Induction of nitric oxide release in phosphate buffer at pH 7.4 at 0.1 mM after 2 hrs by Griess method in presence of 0.5 mM of N-acetylcysteine; type: physicochemical; conditions: pH 7.4, 2 h, 100 µM; in short: as §1
[12] = Induction of nitric oxide release in phosphate buffer at pH 7.4 at 0.1 mM after 3 hrs by Griess method in presence of 0.5 mM of N-acetylcysteine; type: physicochemical; conditions: pH 7.4, 3 h, 100 µM; in short: as §1
[13] = test system: Rattus norvegicus; test: Gastrointestinal toxicity in albino rat assessed as histopathological analysis at 0.28 mmol/kg, po using haematoxylin and eosin staining by light microscopic analysis; type: organism-based; conditions: in vivo
In short: (§3)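 Adult male albino rats (120–140 g, Minia University), groups of four, fasted 24 h with water allowed. Oral dose 0.28 mmol/kg suspended in 0.5% aqueous CMC; vehicle-only controls. Gastric sections dewaxed, stained with haematoxylin 5–7 min, differentiated in 1% HCl/70% alcohol, counterstained with 1% eosin 10 min. Cleared in xylene, mounted, examined by light microscopy at ×400.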

[14] = test system: Rattus norvegicus; test: Gastrointestinal toxicity in albino rat assessed as capillary vasodilatation associated with accumulation of edema fluid in lamina propria at 0.28 mmol/kg, po using haematoxylin and eosin staining by light microscopic analysis; type: organism-based; conditions: in vivo; in short: as §3
[15] = test system: Rattus norvegicus; test: Gastrointestinal toxicity in albino rat assessed as severe atrophic gastritis and gland atrophy at 0.28 mmol/kg, po using haematoxylin and eosin staining by light microscopic analysis; type: organism-based; conditions: in vivo; in short: as §3
[16] = test system: Rattus norvegicus; test: Gastrointestinal toxicity in albino rat assessed as acute inflammatory cell infiltrating its whole thickness and apparently destroying surface of epithelium at 0.28 mmol/kg, po using haematoxylin and eosin staining by light microscopic analysis; type: organism-based; conditions: in vivo; in short: as §3
[17] = test system: Rattus norvegicus; test: Gastrointestinal toxicity in albino rat assessed as apoptotic glandular epithelial cells at 0.28 mmol/kg, po using haematoxylin and eosin staining by light microscopic analysis; type: organism-based, Epithelial cell; conditions: in vivo; in short: as §3
[18] = test system: Rattus norvegicus; test: Gastrointestinal toxicity in albino rat assessed as acute inflammatory cell infiltrating its whole thickness and apparently destroying epithelial lining of gastric pits at 0.28 mmol/kg, po using haematoxylin and eosin staining by light microscopic analysis; type: organism-based, Stomach; conditions: in vivo; in short: as §3
[19] = test system: Rattus norvegicus; test: Gastrointestinal toxicity in albino rat assessed as decreased in thickness with marked loss of mucosal membrane at areas of ulceration at 0.28 mmol/kg, po using haematoxylin and eosin staining by light microscopic analysis; type: organism-based; conditions: in vivo; in short: as §3

SMILES | Activity [1] [mol/mol] | inhibition in vivo at 280 µmol/kg [2] [%] | UI [3] | Activity [4] [mol/mol] | inhibition in vivo at 280 µmol/kg [5] [%] | inhibition in vivo at 280 µmol/kg [6] [%] | Activity [7] [mol/mol] | inhibition in vivo at 280 µmol/kg [8] [%] | Activity [9] [mol/mol] | inhibition in vivo at 280 µmol/kg [10] [%] | Activity [11] [mol/mol] | Activity [12] [mol/mol] | Activity [13] | Activity [14] | Activity [15] | Activity [16] | Activity [17] | Activity [18] | Activity [19]
CCn1c(SC/C(=N/O)c2ccccc2)nnc1-c1ccc(OC)cc1 | 0.12 | 75 | 2.53 | 0.14 | 78 | 71 | 0.08 | 72 | 0.19 | 69 | 0.11 | 0.14 |  |  |  |  |  |  | 
CCn1c(SC/C(=N/O)c2ccccc2)nnc1-c1cc(OC)c(OC)c(OC)c1 | 0.14 | 69 | 3.66 | 0.18 | 79 | 74 | 0.11 | 67 | 0.21 | 63 | 0.12 | 0.12 |  |  |  |  |  |  | 
C=CCn1c(SCC(=O)c2ccccc2)nnc1-c1ccccc1 |  | 70 | 2.44 |  | 66 | 66 |  | 58 |  | 43 |  |  |  |  |  |  |  |  | 
C=CCn1c(SCC(=O)c2ccccc2)nnc1-c1ccc(OC)cc1 |  | 63 | 5.34 |  | 67 | 61 |  | 53 |  | 49 |  |  |  |  |  |  |  |  | 
C=CCn1c(SCC(=O)c2ccccc2)nnc1-c1ccc(OC)c(OC)c1 |  | 64 | 4.26 |  | 72 | 62 |  | 63 |  | 61 |  |  |  |  |  |  |  |  | 
C=CCn1c(SCC(=O)c2ccccc2)nnc1-c1cc(OC)c(OC)c(OC)c1 |  | 66 | 6.39 |  | 66 | 60 |  | 62 |  | 49 |  |  |  |  |  |  |  |  | 
CCn1c(SCC(=O)c2ccccc2)nnc1-c1ccccc1 |  | 61 | 4.49 |  | 63 | 51 |  | 55 |  | 52 |  |  |  |  |  |  |  |  | 
CCn1c(SCC(=O)c2ccccc2)nnc1-c1ccc(OC)cc1 |  | 67 | 6.59 |  | 70 | 61 |  | 60 |  | 53 |  |  |  |  |  |  |  |  | 
CCn1c(SCC(=O)c2ccccc2)nnc1-c1ccc(OC)c(OC)c1 |  | 61 | 7.36 |  | 73 | 69 |  | 55 |  | 42 |  |  | Non-toxic |  |  |  |  |  | 
CCn1c(SCC(=O)c2ccccc2)nnc1-c1cc(OC)c(OC)c(OC)c1 |  | 49 | 3.42 |  | 72 | 59 |  | 41 |  | 29 |  |  |  |  |  |  |  |  | 
O=C(CSc1nnc(-c2ccccc2)n1-c1ccccc1)c1ccccc1 |  | 64 | 9.58 |  | 68 | 63 |  | 60 |  | 53 |  |  |  |  |  |  |  |  | 
COc1ccc(-c2nnc(SCC(=O)c3ccccc3)n2-c2ccccc2)cc1 |  | 58 | 8.74 |  | 68 | 61 |  | 57 |  | 52 |  |  |  |  |  |  |  |  | 
COc1ccc(-c2nnc(SCC(=O)c3ccccc3)n2-c2ccccc2)cc1OC |  | 59 | 9.41 |  | 65 | 59 |  | 57 |  | 56 |  |  |  |  |  |  |  |  | 
COc1cc(-c2nnc(SCC(=O)c3ccccc3)n2-c2ccccc2)cc(OC)c1OC |  | 68 | 5.29 |  | 73 | 72 |  | 51 |  | 44 |  |  |  |  |  |  |  |  | 
C=CCn1c(SC/C(=N\O)c2ccccc2)nnc1-c1ccccc1 | 0.17 | 65 | 2.3 | 0.22 | 77 | 68 | 0.06 | 60 | 0.16 | 58 | 0.1 | 0.13 |  |  |  |  |  |  | 
C=CCn1c(SC/C(=N/O)c2ccccc2)nnc1-c1ccc(OC)cc1 | 0.14 | 67 | 1.14 | 0.15 | 76 | 57 | 0.09 | 66 | 0.15 | 61 | 0.12 | 0.12 |  |  |  |  |  |  | 
C=CCn1c(SC/C(=N/O)c2ccccc2)nnc1-c1cc(OC)c(OC)c(OC)c1 | 0.17 | 70 | 5.52 | 0.17 | 73 | 77 | 0.08 | 68 | 0.13 | 61 | 0.1 | 0.12 |  |  |  |  |  |  | 
COc1ccc2c(c1)c(CC(=O)O)c(C)n2C(=O)c1ccc(Cl)cc1 [INDOMETHACIN] |  | 74 | 63.45 |  | 83 | 87 |  | 67 |  | 51 |  |  |  | Toxic | Toxic | Toxic | Toxic | Toxic | Toxic
